Source: ChEMBL document CHEMBL4428115, “Molecular docking studies, biological and toxicity evaluation of dihydroisoquinoline derivatives as potential anticancer agents” (Bioorg Med Chem, 2016)
Calls of active or inactive are those of the source. The calls are words filed in the database; no cut-off is given here.

Tests used:
[1] = test system: MCF7; test: Antiproliferative activity against human MCF7 cells after 72 hrs by SRB assay; format: functional, cell-based; details: MCF7, 72 h
How it was run: (§1)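 Adherent cells plated at 1 × 10^4 per well 24 h before treatment, then exposed 72 h to compounds diluted from 20 mg/mL DMSO stock (0.01–1000 µg/mL). Fixed in cold 50% TCA at 4°C for 1 h, stained with 0.4% sulforhodamine B, bound dye extracted with 10 mM Tris, OD at 540 nm. Triplicates, 3–5 experiments; IC50 per experiment, mean ± SD.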

[2] = test system: HL60/MX2; test: Antiproliferative activity against human HL60/MX2 cells at 290 uM after 72 hrs by MTT assay; format: functional, cell-based
How it was run: (§2)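 MTT read-out in leukemia cells exposed 72 h to the highest concentration, 100 µg/ml (290 µM), expressed as % proliferation inhibition. Cells seeded at 1 × 10^4 per well 24 h beforehand; MTT for 4 h, DMF/SDS lysis, 570 nm.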

[3] = test system: BALB/3T3; test: Antiproliferative activity against mouse BALB/3T3 cells after 72 hrs by SRB assay; format: cell-based; details: BALB/3T3, 72 h; how it was run: as §1
[4] = Antiproliferative activity against HLMEC after 72 hrs by SRB assay; set-up: species or system Homo sapiens; how it was run: as §1
[5] = test system: HL-60; test: Antiproliferative activity against human HL60 cells at 290 uM after 72 hrs by MTT assay; format: functional, cell-based; how it was run: as §2
[6] = test system: MCF10; test: Antiproliferative activity against human MCF10 cells after 72 hrs by SRB assay; format: cell-based; details: MCF10, 72 h; how it was run: as §1
[7] = test system: BALB/3T3; test: (§3) Antiproliferative activity against mouse BALB/3T3 cells at 290 uM after 72 hrs by SRB assay; format: cell-based; details: balb/3t3, 72 h, 290 µM
How it was run: (§4)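 SRB test of adherent cells after 72 h exposure at the highest concentration, 100 µg/ml (290 µM). Cells plated at 1 × 10^4 per well 24 h before treatment; TCA fixation, 0.4% SRB staining, OD 540 nm. Result expressed as % inhibition of proliferation.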

[8] = test system: MCF7; test: Antiproliferative activity against human MCF7 cells at 290 uM after 72 hrs by SRB assay; format: functional; how it was run: as §4
[9] = test system: MCF10; test: (§5) Antiproliferative activity against human MCF10 cells at 290 uM after 72 hrs by SRB assay; format: cell-based; details: mcf10, 72 h, 290 µM; how it was run: as §4
[10] = Antiproliferative activity against HLMEC at 290 uM after 72 hrs by SRB assay; details: human; how it was run: as §4
[11] = test system: HL-60; test: Antiproliferative activity against human HL60 cells after 72 hrs by MTT assay; format: functional, cell-based; details: HL-60, 72 h
How it was run: (§6)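 Leukemia cells seeded at 1 × 10^4 per well 24 h before adding compounds (0.01–1000 µg/mL from DMSO stock), exposed 72 h. MTT (5 mg/mL stock) added for 4 h, then DMF/SDS lysis mixture; absorbance at 570 nm read after 24 h. Triplicates per experiment, 3–5 repeats; IC50 calculated per experiment, reported as mean ± SD.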

[12] = test system: HL60/MX2; test: Antiproliferative activity against human HL60/MX2 cells after 72 hrs by MTT assay; format: functional, cell-based; details: HL60/MX2, 72 h; how it was run: as §6
[13] = test system: A549; test: Antiproliferative activity against human A549 cells at 290 uM; format: functional; details: read-out: GI
[14] = test system: LoVo; test: Antiproliferative activity against human LoVo cells at 290 uM; format: functional; details: read-out: GI
[15] = as §3; format: cell-based; details: BALB/3T3 cells, read-out: GI; how it was run: as §4
[16] = Antiproliferative activity against human LoVo/DX cells at 290 uM; format: functional; details: read-out: GI
[17] = as §5; format: cell-based; details: MCF10 cells, read-out: GI; how it was run: as §4

SMILES	IC50 [1]	growth inhibition (GI) [2]	IC50 [3]	IC50 [4]	growth inhibition (GI) [5]	IC50 [6]	Activity [7]	growth inhibition (GI) [8]	other results
O=C(O)C1Cc2cc(O)c(I)cc2C=N1 (stereo not given)		inactive			inactive		Non-Toxic	inactive	Activity [9]: Non-Toxic; Activity [10]: Non-Toxic
O=C(O)C1Cc2cc(O)c(O)c(I)c2C=N1 (stereo not given)	342 µM	inactive		307 µM	inactive	897 µM	Non-Toxic		
CCOC(=O)C(Cc1cc(OCc2ccccc2)cc(OCc2ccccc2)c1)(NC=O)C(=O)OCC		inactive	68.6 µM	46.5 µM	inactive			inactive	
O=C(O)C1Cc2c(O)c(O)cc(Br)c2C=N1 (stereo not given)	660 µM		1260 µM	562 µM		1440 µM			IC50 [11]: 104 µM; IC50 [12]: 247 µM
O=C(O)C1Cc2cc(O)c(O)c(Br)c2C=N1 (stereo not given)	224 µM	inactive	183 µM	126 µM		904 µM			IC50 [11]: 156 µM
O=C(O)C1Cc2cc(O)c(Br)c(O)c2C=N1 (stereo not given)		inactive			inactive		Non-Toxic	inactive	Activity [9]: Non-Toxic; Activity [10]: Non-Toxic
CC(C)C[C@H](NC(=O)[C@@H](O)[C@H](N)Cc1ccccc1)C(=O)O [UBENIMEX]	150 µM								inhibition of growth at 290 µM [13]: 48%; inhibition of growth at 290 µM [14]: 54.8%; inhibition at 72 h, 290 µM [15]: 37.7%; inhibition of growth at 290 µM ([8]; MCF7, 72 h, read-out: GI): 63.8%; inhibition of growth at 290 µM [16]: 26.9%; inhibition at 72 h, 290 µM [17]: 26.9%
O=C(O)C1Cc2cc(O)cc(O)c2C=N1 (stereo not given)		inactive			inactive		Non-Toxic	inactive	Activity [9]: Non-Toxic; Activity [10]: Non-Toxic

Continued, in another order:

IC50 [1]	SMILES	growth inhibition (GI) [2]	IC50 [3]	IC50 [4]	growth inhibition (GI) [5]	IC50 [6]	Activity [7]	growth inhibition (GI) [8]	other results
1200 µM	C[C@@]1(C(=O)O)Cc2cc(O)c(O)cc2C2C(Cl)C(=O)N21 (stereo not given in full)	inactive	1960 µM	1140 µM	inactive	1960 µM			
84.7 µM	O=C(O)C1Cc2cc(O)c(O)c(O)c2C=N1 (stereo not given)		235 µM	150 µM		249 µM			IC50 [11]: 124 µM; IC50 [12]: 149 µM
734 µM	COc1cc2c(cc1OC)CCC(C(=O)OCc1ccccc1)(C(=O)OCc1ccccc1)N=C2		929 µM	657 µM	inactive				
1700 µM	O=C(O)C1CCc2cc(O)c(O)cc2C=N1 (stereo not given)	inactive		1590 µM	inactive	3330 µM	Non-Toxic		
1240 µM	O=C(O)C1Cc2cc(O)c(O)cc2C=N1 (stereo not given)	inactive	1830 µM	1550 µM	inactive				
